Source: paper PMC2172527 (The Journal of Cell Biology, 2004)
“Also recorded” adds a separate entry of the source. Ends that are not written are not given here.

B1: GST-talin head: human talin 2 head (aa 1–438) expressed as GST fusion protein (protein)
chain: MVALSLKICVRHCNVVKTMQFEPSTAVYDACRVIRERVPEAQTGQASDYGLFLSDEDPRKGIWLEAGRTLDYYMLRNGDILEYKKKQRPQKIRMLDGSVKTVMVDDSKTVGELLVTICSRIGITNYEEYSLIQETIEEKKEEGTGTLKKDRTLLRDERKMEKLKAKLHTDDDLNWLDHSRTFREQGVDENETLLLRRKFFYSDQNVDSRDPVQLNLLYVQARDDILNGSHPVSFEKACEFGGFQAQIQFGPHVEHKHKPGFLDLKEFLPKEYIKQRGAEKRIFQEHKNCGEMSEIEAKVKYVKLARSLRTYGVSFFLVKEKMKGKNKLVPRLLGITKDSVMRVDEKTKEVLQEWPLTTVKRWAASPKSFTLDFGEYQESYYSVQTTEGEQISQLIAGYIDIILKKKQSKDRFGLEGDEESTMLEESVSPKKSTILQQQ
modifications: left off: GST, end not stated, kept

Key:
talin = assay: GST-PIPKIγ tail pull-down, rat brain extract; type: binding; settings: rat brain protein extracts; Western blot and Coomassie blue, Fig. 1 A, B
In short: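 Bait: human PIPKIγ tail (aa 635–662) expressed as a GST fusion and purified, with GST alone as control. Used for affinity pull-down from lamprey spinal cord or rat brain extracts. Bound proteins were run on protein gels, then Coomassie blue stained or Western blotted with anti-talin antibody TD77.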

[1] = target: PIPKIγ (90-kD protein doublet); assay: GST-talin head pull-down, lamprey extract; type: binding; settings: Western blot with anti-PIPKIγ antibody, Fig. 1 E
In short: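 Bait: human talin 2 head (aa 1–438) expressed as a GST fusion and purified, with GST alone as control. Used for affinity purification from lamprey extract alongside a load lane. Eluates were Western blotted with an in-house anti-PIPKIγ antibody to detect the 90-kD doublet.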

[2] = test system: lamprey reticulospinal synapses; assay: EM of stimulated synapses in microinjected axons; type: cell-based, lamprey (Ichthyomyzon unicuspis); settings: GST-talin head-injected axons, estimated 0.5–2.5 μM; Fig. 5

Row | Molecule | affinity purification of talin (in words) (talin) | affinity purification of PIPKIγ 90-kD doublet (in words) [1] | clathrin-mediated endocytosis at stimulated synapses (in words) [2]
1 | GST-PIPKIγ tail: GST fusion protein of human PIPKIγ tail (aa 635–662), the 28-aa COOH-terminal tail ({GST}-ATDIYFPTDERSWVYSPLHYSAQAPPAS) | purification of the upper talin band; also recorded: Talin was the only major band retained | – | –
2 | B1 | – | specifically affinity purified | a perturbation of clathrin-mediated endocytosis at synapses similar to that observed with PIPK pep
